The source made the active and inactive calls.
Legend:
[1] = system: MCF7:CFR; test: Down regulation of cyclin-D gene expression in fulvestrant-resistant human MCF7:CFR cells at 100 nM measured after 24 hrs; type: functional, cell-based
Method in brief: (§1)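 MCF-7:CFR cells exposed to compound at 100 nM, with DMSO (0.01%) as control, for 24 h. RNA extracted and analysed by RNA-seq. Values are log2-fold changes in gene expression against the vehicle control.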

[2] = system: MCF7:TAM1; test: Growth inhibition of tamoxifen-resistant human MCF7:TAM1 cells measured after 5 days by Hoechst 33342 dye based imaging analysis; type: functional, cell-based
Method in brief: (§2)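 Cells seeded at 2000/well in their maintenance medium, treated once the next day with compound (0.1 nM–10 μM; 0.1% DMSO final). Day 5 Hoechst 33342 staining with imaging count. Survival normalized to DMSO (100%) and JQ1 3 μM (0%). IC50 given as mean ± SEM from at least two passages, each in triplicate.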

[3] = species: Homo sapiens; test: Growth inhibition of tamoxifen-sensitive human MCF7:WS8 cells measured after 5 days by Hoechst 33342 dye based imaging analysis; type: functional; method in brief: as §2
[4] = system: MCF7:CFR; test: Growth inhibition of fulvestrant-resistant human MCF7:CFR cells at 1 to 30 nM treated for 3 hrs followed by compound washout and measured after 5 days by Hoechst 33342 dye based imaging analysis; type: functional, cell-based
Method in brief: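 MCF-7:CFR cells grown 2 days in phenol red-free RPMI/10% charcoal-dextran FBS, then seeded at 2000 cells/well. Treated next day; medium replaced with normal growth medium after 3 h. On day 5, cells stained with Hoechst 33342 and counted by imaging. Survival normalized to DMSO (100%) and JQ1 3 μM (0%).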

[5] = species: Homo sapiens; test: Growth inhibition of human T47D:TDG cells harboring ESR1 D538G mutant measured after 5 days by Hoechst 33342 dye based imaging analysis; type: functional; method in brief: as §2
[6] = system: MCF7:CFR; test: Down regulation of BCL2 gene expression in fulvestrant-resistant human MCF7:CFR cells at 100 nM measured after 24 hrs; type: functional, cell-based
Method in brief: (§3)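 MCF-7:CFR cells were treated with compound at 100 nM or DMSO (0.01%) for 24 h. RNA extracted and RNA-seq performed. Output given as log2 fold change versus vehicle.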

[7] = system: MCF7:CFR; test: Down regulation of IGFBP5 gene expression in fulvestrant-resistant human MCF7:CFR cells at 100 nM measured after 24 hrs; type: functional, cell-based; method in brief: as §3
[8] = system: T47D; test: Growth inhibition of tamoxifen-sensitive human T47D cells measured after 5 days by Hoechst 33342 dye based imaging analysis; type: functional, cell-based; method in brief: as §2
[9] = system: MCF7:TAM1; test: Antitumor activity against human MCF7:TAM1 cells xenografted in ovariectomized athymic Nude-Foxn1 mouse assessed as tumor growth inhibition at 30 mg/kg/day, po administered via gavage for 4 weeks in presence of fulvestrant; type: functional, organism-based
Method in brief: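 MCF-7:Tam1 tumours established in 4–6 week old female ovariectomized athymic nude mice given daily tamoxifen 1.5 mg/mouse. […] Fulvestrant 1 (mg/mouse)/week sc. Tumour volume measured weekly by calipers as length × width² × π/6.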

[10] = system: MCF7:CFR; test: Down regulation of BCL2L1 gene expression in fulvestrant-resistant human MCF7:CFR cells at 100 nM measured after 24 hrs; type: functional, cell-based; method in brief: as §3
[11] = system: MCF7:CFR; test: Up regulation of RIPK1 gene expression in fulvestrant-resistant human MCF7:CFR cells at 100 nM measured after 24 hrs; type: functional, cell-based
Method in brief: (§4)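 MCF-7:CFR cells (fulvestrant-resistant, kept in 200 nM fulvestrant in phenol red-free stripped RPMI-1640) treated with 100 nM compound or DMSO (0.01%) for 24 h. RNA extracted and RNA-seq performed, expression reported as log2 fold change versus vehicle.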

[12] = system: MCF7:CFR; test: Down regulation of n-MYC gene expression in fulvestrant-resistant human MCF7:CFR cells at 100 nM measured after 24 hrs; type: functional, cell-based; method in brief: as §1
[13] = system: MCF7:CFR; test: Down regulation of ESR1 gene expression in fulvestrant-resistant human MCF7:CFR cells at 100 nM measured after 24 hrs; type: functional, cell-based; method in brief: as §3
[14] = system: MCF7:CFR; test: Down regulation of KRT83 gene expression in fulvestrant-resistant human MCF7:CFR cells at 100 nM measured after 24 hrs; type: functional, cell-based; method in brief: as §3
[15] = system: MCF7:CFR; test: Down regulation of IFI44L gene expression in fulvestrant-resistant human MCF7:CFR cells at 100 nM measured after 24 hrs; type: functional, cell-based; method in brief: as §3
[16] = system: MCF7:CFR; test: Down regulation of NRAS gene expression in fulvestrant-resistant human MCF7:CFR cells at 100 nM measured after 24 hrs; type: functional, cell-based; method in brief: as §3
[17] = system: MCF7:CFR; test: Down regulation of CLEC3A gene expression in fulvestrant-resistant human MCF7:CFR cells at 100 nM measured after 24 hrs; type: functional, cell-based; method in brief: as §3
[18] = species: Homo sapiens; test: Growth inhibition of tamoxifen-resistant human MCF7:5C cells measured after 5 days by Hoechst 33342 dye based imaging analysis; type: functional; method in brief: as §2
[19] = system: MCF7:CFR; test: Down regulation of ERBB3 gene expression in fulvestrant-resistant human MCF7:CFR cells at 100 nM measured after 24 hrs; type: functional, cell-based; method in brief: as §3
[20] = system: MCF7:CFR; test: Up regulation of CASP3 gene expression in fulvestrant-resistant human MCF7:CFR cells at 100 nM measured after 24 hrs; type: functional, cell-based; method in brief: as §4
[21] = system: MCF7:CFR; test: Down regulation of PARP10 gene expression in fulvestrant-resistant human MCF7:CFR cells at 100 nM measured after 24 hrs; type: functional, cell-based; method in brief: as §3
[22] = system: MCF7:CFR; test: Up regulation of CASP6 gene expression in fulvestrant-resistant human MCF7:CFR cells at 100 nM measured after 24 hrs; type: functional, cell-based; method in brief: as §4
[23] = system: MCF7:CFR; test: Up regulation of CASP9 gene expression in fulvestrant-resistant human MCF7:CFR cells at 100 nM measured after 24 hrs; type: functional, cell-based; method in brief: as §4
[24] = system: MCF7:CFR; test: Down regulation of HIST1H3B gene expression in fulvestrant-resistant human MCF7:CFR cells at 100 nM measured after 24 hrs; type: functional, cell-based; method in brief: as §3
[25] = species: Homo sapiens; test: Growth inhibition of tamoxifen and palbociclib-resistant human MCF7:CPR cells measured after 5 days by Hoechst 33342 dye based imaging analysis; type: functional; method in brief: as §2
[26] = system: MCF7:CFR; test: Up regulation of APAF1 gene expression in fulvestrant-resistant human MCF7:CFR cells at 100 nM measured after 24 hrs; type: functional, cell-based; method in brief: as §4
[27] = system: MCF7:CFR; test: Down regulation of c-MET gene expression in fulvestrant-resistant human MCF7:CFR cells at 100 nM measured after 24 hrs; type: functional, cell-based; method in brief: as §3
[28] = system: MCF7:CFR; test: Down regulation of CCDC170 gene expression in fulvestrant-resistant human MCF7:CFR cells at 100 nM measured after 24 hrs; type: functional, cell-based; method in brief: as §3
[29] = system: MCF7:CFR; test: Down regulation of c-MYC gene expression in fulvestrant-resistant human MCF7:CFR cells at 100 nM measured after 24 hrs; type: functional, cell-based; method in brief: as §1
[30] = system: MCF7:CFR; test: Down regulation of ZMYND8 gene expression in fulvestrant-resistant human MCF7:CFR cells at 100 nM measured after 24 hrs; type: functional, cell-based; method in brief: as §3
[31] = system: MCF7:CFR; test: Up regulation of CDKN1B gene expression in fulvestrant-resistant human MCF7:CFR cells at 100 nM measured after 24 hrs; type: functional, cell-based; method in brief: as §1
[32] = system: MCF7:CFR; test: Down regulation of BCAS1 gene expression in fulvestrant-resistant human MCF7:CFR cells at 100 nM measured after 24 hrs; type: functional, cell-based; method in brief: as §3
[33] = system: MCF7:CFR; test: Down regulation of NUPR1 gene expression in fulvestrant-resistant human MCF7:CFR cells at 100 nM measured after 24 hrs; type: functional, cell-based; method in brief: as §3

CCS(=O)(=O)Nc1cc(-c2cn(C)c3c(=O)[nH]ccc23)cc2c1ccn2C(C)(c1ccccn1)c1ccccn1
active: Activity [1] | growth inhibition (GI) [2] Dose-dependent effect | growth inhibition (GI) [3] Dose-dependent effect | growth inhibition (GI) [4] | growth inhibition (GI) [5] Dose-dependent effect | Activity [6] | Activity [7] | growth inhibition (GI) [8] Dose-dependent effect | TGI [9] | Activity [10] | Activity [11] | Activity [12] | Activity [13] | Activity [14] | Activity [15] | Activity [16] | Activity [17] | growth inhibition (GI) [18] Dose-dependent effect | Activity [19] | Activity [20] | Activity [21] | Activity [22] | Activity [23] | Activity [24] | growth inhibition (GI) [25] Dose-dependent effect | Activity [26] | Activity [27] | Activity [28] | Activity [29] | Activity [30] | Activity [31] | Activity [32] | Activity [33]

From ChEMBL document CHEMBL4610112, “Novel Pyrrolopyridone Bromodomain and Extra-Terminal Motif (BET) Inhibitors Effective in Endocrine-Resistant ER+ Breast Cancer with Acquired Resistance to Fulvestrant and Palbociclib” (J Med Chem, 2020)
